pIC50: −log10 of the molar value. Calls of active or inactive are those of the source. The rule behind the calls is not given here.
Legend:
Xaa-Pro aminopeptidase 1 [1] = target: T1, Xaa-Pro aminopeptidase 1 (Homo sapiens, UniProt Q9NQW7); test: Inhibition of 6-His tagged XPNPEP1 (unknown origin) expressed in Escherichia coli Rosetta DE3 cells using H-Lys(abz)-Pro-Pro-pNA as substrate incubated for 60 mins by fluorescence based analysis
Outline: (§1)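 His6-tagged XPNPEP1 was expressed in E. coli Rosetta DE3 (IPTG, 16 h, 37 °C) and purified on TALON resin. Enzyme at 3.5 nM was exposed to compound, then H-Lys(abz)-Pro-Pro-pNA was added at 100 μM final. Fluorescence (Ex/Em 320/410) was followed for 60 min. Single-point inhibition used 20 μM; IC50 as mean ± SEM of three biological replicates.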

[2] = target: T2, Xaa-Pro dipeptidase (Homo sapiens) (UniProt P12955); test: Inhibition of recombinant human PEPD using Ala-Pro as substrate assessed as alanine release by measuring increase in fluorescense signal by fluorescence based analysis
T2 sequence (whole entry): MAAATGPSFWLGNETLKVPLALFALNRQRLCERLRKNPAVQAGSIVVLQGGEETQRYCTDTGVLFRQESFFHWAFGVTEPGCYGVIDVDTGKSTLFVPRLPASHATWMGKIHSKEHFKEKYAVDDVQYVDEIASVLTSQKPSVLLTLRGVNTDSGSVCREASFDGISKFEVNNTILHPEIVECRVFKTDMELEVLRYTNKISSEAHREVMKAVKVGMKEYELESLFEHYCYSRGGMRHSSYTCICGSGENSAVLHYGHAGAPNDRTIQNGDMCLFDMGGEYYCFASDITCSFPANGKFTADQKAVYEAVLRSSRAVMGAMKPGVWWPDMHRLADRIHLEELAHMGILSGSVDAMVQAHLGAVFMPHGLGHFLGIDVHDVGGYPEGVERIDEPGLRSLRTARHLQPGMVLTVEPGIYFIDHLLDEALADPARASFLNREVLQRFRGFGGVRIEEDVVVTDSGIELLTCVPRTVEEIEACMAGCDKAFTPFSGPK

[3] = Stability of the compound in human MV4-11 cells assessed as esterase-mediated hydrolysis by LC-MS analysis; format: ADME, cell-based
Outline: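 Compound was incubated in conditioned medium from MV4;11 cells for 24 h at 37 °C, and LC/MS then measured intact ester remaining and the de-esterified free acid. n = 3, mean ± SEM.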

N/TERT-1 = test: Cytotoxicity against immortalized human N/TERT-1 Keratinocytes expressing human NLRP1 assessed as cell death at 10 uM incubated for 24 hrs by celltiter-glo assay; format: functional, cell-based
Outline: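 N/TERT-1 keratinocytes grown in keratinocyte serum-free medium with penicillin/streptomycin, bovine pituitary extract (25 μg/mL) and EGF (0.2 ng/mL), 37 °C, 5% CO2. Compound added by pintool to 2000 cells/well, 24 h exposure. Viability read by CellTiter-Glo luminescence after 2 min shaking and 10 min at 25 °C. Mean ± SEM of three biological replicates.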

THP-1 [4] = test: Induction of pyroptosis in CARD8 knockout human THP-1 cells harboring dox-inducible […] E274R mutant assessed as cell death by measuring LDH release at 10 uM pretreated with doxycycline for 16 hrs followed by compound addition and measured after 6 hrs; format: functional, cell-based
Outline: (§2)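 CARD8−/− THP-1 cells stably carrying DOX-inducible CARD8 E274R, grown in RPMI 1640 with 10% FBS, 5 × 10^5 cells/well. DOX (100 ng/mL) for 16 h or no DOX, then compound for 6 h. Supernatant LDH measured relative to a Triton X-100 lysis control. GSDMD cleavage by SDS-PAGE immunoblot of protein-normalized lysates.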

HEK-293T [5] = test: Induction of pyroptosis in human HEK293T cells expressing CASP1 and GSDMD cotransfected with dTAG-CARD8ZUC and CARD8 FIIND S297A assessed as destabilization of DPP9-CARD8 ternary complex by measuring GSDMD clevage at 10 uM incubated for 6 hrs in presence of dTAG13 by immunoblot analysis; format: functional, cell-based
Outline: (§3)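 HEK293T cells stably expressing CASP1 and GSDMD, 1.5 × 10^5 cells/well. 24 h later treated with dTAG-13 (500 nM) plus compound, DMSO as vehicle, for 6 h. Read-outs were supernatant LDH against a lysis control and GSDMD immunoblot.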

BMDM [6] = test: Induction of pyroptosis in C57BL/6J mouse BMDM cells expressing NLRP1A and NLRP1B allele 2 assessed as GSDMD clevage at 10 uM incubated for 24 hrs by immunoblot analysis; format: functional, cell-based
Outline: (§4)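 Bone marrow from femurs and tibias of 7–12-week-old C57BL/6J mice, red cells lysed. Cells differentiated 6 days at 37 °C in DMEM with 10% FBS and 15–20% L-cell medium, then replated. Exposure 24 h. LDH in supernatant measured relative to a 9% Triton X-100 lysis control. For GSDMD cleavage, cells sonicated in PBS, protein normalized, SDS-PAGE immunoblot.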

BMDM [7] = test: Induction of pyroptosis in C57BL/6J mouse BMDM cells expressing NLRP1A and NLRP1B allele 2 assessed as LDH release at 10 uM incubated for 24 hrs; format: functional, cell-based; outline: as §4
RAW264.7 [8] = test: Induction of pyroptosis in mouse RAW264.7 cells expressing NLRP1B allele 1 assessed as GSDMD clevage at 10 uM incubated for 24 hrs by immunoblot analysis; format: functional, cell-based
Outline: (§5)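 RAW264.7 cells in DMEM with L-glutamine and 10% FBS, 5 × 10^5 cells/well, treated 24 h. LDH in supernatant measured relative to a 9% Triton X-100 lysis control. GSDMD cleavage by immunoblot of PBS-sonicated lysates with protein normalized. Mean ± SEM of three biological replicates.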

HEK-293T [9] = test: Induction of pyroptosis in human HEK293T cells expressing CASP1 and GSDMD cotransfected with dTAG-CARD8ZUC and CARD8 FIIND S297A assessed as destabilization of DPP9-CARD8 ternary complex by measuring LDH release at 10 uM incubated for 6 hrs in presence of dTAG13; format: functional, cell-based; outline: as §3
THP-1 [10] = test: Induction of pyroptosis in CARD8 knockout human THP-1 cells harboring dox-inducible […] E274R mutant assessed as GSDMD cleavage at 10 uM pretreated with doxycycline for 16 hrs followed by compound addition and measured after 6 hrs by immunoblot analysis; format: functional, cell-based; outline: as §2
RAW264.7 [11] = test: Induction of pyroptosis in mouse RAW264.7 cells expressing NLRP1B allele 1 assessed as LDH release at 10 uM incubated for 24 hrs; format: functional, cell-based; outline: as §5
[12] = Stability of the compound in human MV4-11 cells assessed as esterase-mediated hydrolysis measured after 8 hrs by LC-MS analysis; format: ADME, cell-based; settings: mv4-11, 8 h
MV4-11 [13] = test: Cytotoxicity against human MV4-11 cells assessed as reduction in cell viability at 1 uM incubated for 24 hrs by celltiter-glo assay relative to control; format: functional
Outline: (§6)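 Single-dose viability screen. MV4;11 or OCI-AML2 cells at 2000 cells/well were exposed to 1 μM compound for 24 h. Viability was read by CellTiter-Glo luminescence and expressed as percent inhibition. Values are means of three biological replicates.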

OCI-AML2 [14] = test: Induction of cell death in human OCI-AML2 cells assessed as increase in PI uptake at 6.25 uM incubated for 6 hrs by PI staining based fluorescence analysis; format: functional
Outline: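 PI flux assay. 2 × 10^4 MV4;11 (WT, CARD8−/− or CASP1−/−) or OCI-AML2 cells in RPMI were given compound at 6.25 μM plus PI at 10 μM final. Fluorescence (Ex/Em 535/617 nm) was read every 5 min at 37 °C for 6 h, baseline-corrected to DMSO and normalized to the maximum response. n = 3.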

Xaa-Pro aminopeptidase 1 [15] = target: T1, Xaa-Pro aminopeptidase 1; test: Inhibition of 6-His tagged XPNPEP1 (unknown origin) expressed in Escherichia coli Rosetta DE3 cells using H-Lys(abz)-Pro-Pro-pNA as substrate at 20 uM incubated for 60 mins by fluorescence based analysis relative to control; outline: as §1
[16] = target: T2, Xaa-Pro dipeptidase (Homo sapiens); test: Inhibition of recombinant human PEPD using Ala-Pro as substrate assessed as alanine release by measuring increase in fluorescense signal at 1 uM by fluorescence based analysis relative to control
Outline: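 Recombinant human PEPD at 50 nM was incubated with Ala-Pro at 40 μM final and compound. Released alanine was detected by coupled alanine transaminase/pyruvate oxidase conversion to H2O2 and resorufin fluorescence (Ex/Em 535/587 nm) at 25 °C.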

OCI-AML2 [17] = test: Cytotoxicity against human OCI-AML2 cells assessed as reduction in cell viability at 1 uM incubated for 24 hrs by celltiter-glo assay relative to control; format: functional; outline: as §6
MV4-11 [18] = test: Cytotoxicity against CASP1 knockout human MV4-11 cells assessed as reduction in cell viability incubated for 24 hrs by celltiter-glo assay; format: functional, cell-based; settings: MV4-11, 24 h
Outline: (§7)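 MV4;11 cells (WT or CASP1−/−), grown in RPMI 1640 with 10% FBS at 37 °C, 5% CO2, plated 2000 cells/well, dosed by pintool across 100 μM to 15.2 nM in three-fold steps for 24 h. Viability by CellTiter-Glo luminescence after 2 min shaking and 10 min at 25 °C. IC50 as mean ± SEM of three biological replicates.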

MV4-11 [19] = test: Cytotoxicity against human MV4-11 cells assessed as reduction in cell viability incubated for 24 hrs by celltiter-glo assay; format: functional, cell-based; settings: MV4-11, 24 h; outline: as §7

T1 sequence (Q9NQW7 whole entry): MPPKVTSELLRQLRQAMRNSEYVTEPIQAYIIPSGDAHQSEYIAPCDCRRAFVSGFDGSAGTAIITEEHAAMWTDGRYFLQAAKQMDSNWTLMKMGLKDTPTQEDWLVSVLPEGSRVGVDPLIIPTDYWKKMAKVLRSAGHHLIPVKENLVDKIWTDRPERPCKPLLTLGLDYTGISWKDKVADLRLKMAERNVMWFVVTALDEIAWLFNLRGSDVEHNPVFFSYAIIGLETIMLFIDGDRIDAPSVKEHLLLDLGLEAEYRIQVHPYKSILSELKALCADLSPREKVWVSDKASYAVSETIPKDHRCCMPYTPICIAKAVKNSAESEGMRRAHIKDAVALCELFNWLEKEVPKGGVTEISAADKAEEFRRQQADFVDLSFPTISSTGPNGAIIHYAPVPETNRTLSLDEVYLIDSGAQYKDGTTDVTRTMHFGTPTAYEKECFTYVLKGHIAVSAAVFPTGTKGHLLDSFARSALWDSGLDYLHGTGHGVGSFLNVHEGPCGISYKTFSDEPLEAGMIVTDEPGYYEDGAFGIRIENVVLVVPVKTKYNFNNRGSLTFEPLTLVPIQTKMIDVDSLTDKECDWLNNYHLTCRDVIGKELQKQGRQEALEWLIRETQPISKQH

CC(C)C[C@@H](N)[C@H](O)C(=O)N1CCC[C@H]1C(=O)OC1CCCC1
inhibition (Xaa-Pro aminopeptidase 1 [1]): Active
inhibition [2]: Active
Stability [3]: Stable

CC(C)[C@H](N)C(=O)N1CCC[C@H]1B(O)O
Activity (N/TERT-1): Active
Activity (THP-1 [4]): inactive
Activity (HEK-293T [5]): Active
Activity (BMDM [6]): Active
Activity (BMDM [7]): Active
Activity (RAW264.7 [8]): Active
Activity (HEK-293T [9]): Active
Activity (THP-1 [10]): inactive
Activity (RAW264.7 [11]): Active

CC(C)C[C@@H](N)[C@H](O)C(=O)N1CCC[C@H]1C(=O)OC(C)(C)C
inhibition (Xaa-Pro aminopeptidase 1 [1]): Active
Stability [12]: Unstable
inhibition [2]: Active
Stability [3]: Stable

COC(=O)[C@@H](NC(=O)[C@@H]1CCCN1C(=O)[C@@H](O)[C@H](N)CC(C)C)C(C)C
Activity (MV4-11 [13]): 59%
Activity (OCI-AML2 [14]): Active
inhibition (Xaa-Pro aminopeptidase 1 [15]): 65%
inhibition [16]: 42%
Activity (OCI-AML2 [17]): 32%
pIC50 (MV4-11 [18]): < 4.70
pIC50 (MV4-11 [19]): 6.35
